Experimental findings from ChEMBL document CHEMBL4138179, “Design, synthesis and cytotoxic activity of N-Modified oleanolic saponins bearing A glucosamine” (Eur J Med Chem, 2018) are described below.

Common to all, as to format: functional, cell-based
One assay deals with HL-60. Kind of assay: Cytotoxicity against human HL60 cells assessed as cell growth inhibition after 48 hrs by MTT assay. To be noted: HL-60, 48 h. Put shortly:
(§1)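 Cells from ATCC; HL-60 grown in IMDM, PC-3 in RPMI 1640, HT29 in DMEM, each with 10% FBS and penicillin/streptomycin, 37 °C, 5% CO2. Cells incubated without or with compound at the indicated concentrations and times. Mitochondrial MTT reduction read at 570 nm on a plate reader. IC50 given as mean ± SD of at least three independent experiments.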
A general note: Tetrazolium assays rely on reduction of a dye to a coloured formazan, in cell work by metabolically active cells.

The subject of the next assay is PC-3. Briefly: Cytotoxicity against human PC3 cells assessed as cell growth inhibition after 48 hrs by MTT assay. The following applies: PC-3, 48 h. The gist of the method:
as §1

The test system of the next assay is HT-29. Kind of assay: Cytotoxicity against human HT-29 cells assessed as cell growth inhibition after 48 hrs by MTT assay. To be noted: HT-29, 48 h. The gist of the method:
as §1

The IC50 is the point on the concentration scale where inhibition reaches its midpoint.

Structures are written as SMILES.

For the compound `CC[C@]1(O)C[C@H]2CN(CCc3c([nH]c4ccccc34)[C@@](C(=O)OC)(c3cc4c(cc3OC)N(C=O)[C@H]3[C@@](O)(C(=O)OC)[C@H](OC(C)=O)[C@]5(CC)C=CCN6CC[C@]43[C@@H]65)C2)C1` [VINCRISTINE], the IC50 in the assay on HL-60 is 0.0018 µM; in the assay on PC-3, over 0.025 µM.

Take `CCCC(=O)N[C@H]1[C@H](O[C@H]2CC[C@]3(C)[C@H]4CC=C5[C@@H]6CC(C)(C)CC[C@]6(C(=O)O)CC[C@@]5(C)[C@]4(C)CC[C@H]3C2(C)C)O[C@H](CO)[C@@H](O)[C@@H]1O`: the results for the IC50 with HT-29, in the assay with HL-60 and in the assay with PC-3 were over 30 µM, 2.48 µM and over 30 µM, respectively.

On to `O=c1[nH]cc(F)c(=O)[nH]1` [FLUOROURACIL], for which the IC50 in the assay on HT-29 is 8.3 µM; with HL-60, over 30 µM; in the assay on PC-3, over 30 µM.

Regarding `CCCCCCCCCC(=O)N[C@H]1[C@H](O[C@H]2CC[C@]3(C)[C@H]4CC=C5[C@@H]6CC(C)(C)CC[C@]6(C(=O)O)CC[C@@]5(C)[C@]4(C)CC[C@H]3C2(C)C)O[C@H](CO)[C@@H](O)[C@@H]1O`, the IC50 in the assay with HT-29 is over 30 µM; with HL-60 it was 1.4 µM; in the assay on PC-3, over 30 µM.

Consider `CCCCCCC(=O)N[C@H]1[C@H](O[C@H]2CC[C@]3(C)[C@H]4CC=C5[C@@H]6CC(C)(C)CC[C@]6(C(=O)O)CC[C@@]5(C)[C@]4(C)CC[C@H]3C2(C)C)O[C@H](CO)[C@H](O)[C@@H]1O`, for which the values for the IC50 with HT-29, in the assay with HL-60 and in the assay on PC-3 were over 30 µM, 2.69 µM and over 30 µM, respectively.

`CCOC(=O)N[C@H]1[C@H](O[C@H]2CC[C@]3(C)[C@H]4CC=C5[C@@H]6CC(C)(C)CC[C@]6(C(=O)O)CC[C@@]5(C)[C@]4(C)CC[C@H]3C2(C)C)O[C@H](CO)[C@@H](O)[C@@H]1O`: the IC50 in the assay with HT-29 is over 30 µM; with HL-60, 12.5 µM; in the assay on PC-3, over 30 µM.

Consider `CCCOC(=O)N[C@H]1[C@H](O[C@H]2CC[C@]3(C)[C@H]4CC=C5[C@@H]6CC(C)(C)CC[C@]6(C(=O)O)CC[C@@]5(C)[C@]4(C)CC[C@H]3C2(C)C)O[C@H](CO)[C@@H](O)[C@@H]1O`, for which the IC50 with HT-29 was over 30 µM; in the assay on HL-60, 21.5 µM; in the assay with PC-3, over 30 µM.

For `CCC(=O)N[C@H]1[C@H](O[C@H]2CC[C@]3(C)[C@H]4CC=C5[C@@H]6CC(C)(C)CC[C@]6(C(=O)O)CC[C@@]5(C)[C@]4(C)CC[C@H]3C2(C)C)O[C@H](CO)[C@@H](O)[C@@H]1O`, the IC50 is 16.4 µM with HT-29, 6.83 µM with HL-60 and 11.9 µM in the assay with PC-3.

As to `CCCCCCCCNC(=O)N[C@H]1[C@H](O[C@H]2CC[C@]3(C)[C@H]4CC=C5[C@@H]6CC(C)(C)CC[C@]6(C(=O)O)CC[C@@]5(C)[C@]4(C)CC[C@H]3C2(C)C)O[C@H](CO)[C@@H](O)[C@@H]1O`, the concentration for half-maximal inhibition (IC50) in the assay with HT-29 is over 30 µM; with HL-60, 2.14 µM; with PC-3, over 30 µM.

In the case of `CCCCCOC(=O)N[C@H]1[C@H](O[C@H]2CC[C@]3(C)[C@H]4CC=C5[C@@H]6CC(C)(C)CC[C@]6(C(=O)O)CC[C@@]5(C)[C@]4(C)CC[C@H]3C2(C)C)O[C@H](CO)[C@@H](O)[C@@H]1O`, the figures for the IC50 with HT-29, with HL-60 and with PC-3 were over 30 µM, 1.46 µM and over 30 µM, respectively.

`CCCCCCCCCCCCCCCCCC(=O)N[C@H]1[C@H](O[C@H]2CC[C@]3(C)[C@H]4CC=C5[C@@H]6CC(C)(C)CC[C@]6(C(=O)O)CC[C@@]5(C)[C@]4(C)CC[C@H]3C2(C)C)O[C@H](CO)[C@@H](O)[C@@H]1O`: the IC50 with HT-29, in the assay with HL-60 and with PC-3 was over 30 µM in each case.

For the compound `CCCCC(=O)N[C@H]1[C@H](O[C@H]2CC[C@]3(C)[C@H]4CC=C5[C@@H]6CC(C)(C)CC[C@]6(C(=O)O)CC[C@@]5(C)[C@]4(C)CC[C@H]3C2(C)C)O[C@H](CO)[C@@H](O)[C@@H]1O`, the IC50 in the assay with HT-29 was determined as 21.7 µM; in the assay with HL-60, 10.6 µM; in the assay with PC-3, 24 µM.

As to `CCCCCCOC(=O)N[C@H]1[C@H](O[C@H]2CC[C@]3(C)[C@H]4CC=C5[C@@H]6CC(C)(C)CC[C@]6(C(=O)O)CC[C@@]5(C)[C@]4(C)CC[C@H]3C2(C)C)O[C@H](CO)[C@@H](O)[C@@H]1O`, the IC50 in the assay on HT-29 came out at 21.4 µM; with HL-60, 1.44 µM; in the assay on PC-3 it was 13.9 µM.

Take `CCCCCCCCC(=O)N[C@H]1[C@H](O[C@H]2CC[C@]3(C)[C@H]4CC=C5[C@@H]6CC(C)(C)CC[C@]6(C(=O)O)CC[C@@]5(C)[C@]4(C)CC[C@H]3C2(C)C)O[C@H](CO)[C@@H](O)[C@@H]1O`: the IC50 in the assay on HT-29 turned out to be 22.8 µM; with HL-60 it was 1.46 µM; with PC-3, 14.7 µM.

Turning to `COC(=O)N[C@H]1[C@H](O[C@H]2CC[C@]3(C)[C@H]4CC=C5[C@@H]6CC(C)(C)CC[C@]6(C(=O)O)CC[C@@]5(C)[C@]4(C)CC[C@H]3C2(C)C)O[C@H](CO)[C@@H](O)[C@@H]1O`, the IC50 with HT-29 is over 30 µM; in the assay on HL-60, 11.4 µM; with PC-3, over 30 µM.

With `CC(=O)N[C@H]1[C@H](O[C@H]2CC[C@]3(C)[C@H]4CC=C5[C@@H]6CC(C)(C)CC[C@]6(C(=O)O)CC[C@@]5(C)[C@]4(C)CC[C@H]3C2(C)C)O[C@H](CO)[C@H](O)[C@@H]1O`, the results for the IC50 with HT-29, in the assay on HL-60 and with PC-3 were 23.3 µM, 11.6 µM and 23.4 µM, respectively.

Take `CC1(C)CC[C@]2(C(=O)O)CC[C@]3(C)C(=CC[C@@H]4[C@@]5(C)CC[C@H](O[C@@H]6O[C@H](CO)[C@@H](O)[C@H](O)[C@H]6N)C(C)(C)[C@@H]5CC[C@]43C)[C@@H]2C1`: the values for the IC50 with HT-29, with HL-60 and with PC-3 were over 30 µM, 2.65 µM and 25 µM, respectively.

Turning to `CCCCCCCCCCCCCCCC(=O)N[C@H]1[C@H](O[C@H]2CC[C@]3(C)[C@H]4CC=C5[C@@H]6CC(C)(C)CC[C@]6(C(=O)O)CC[C@@]5(C)[C@]4(C)CC[C@H]3C2(C)C)O[C@H](CO)[C@@H](O)[C@@H]1O`, the half-maximal inhibitory concentration (IC50) with HT-29, with HL-60 and with PC-3 was over 30 µM in each case.

As for `CCCCCCCC(=O)N[C@H]1[C@H](O[C@H]2CC[C@]3(C)[C@H]4CC=C5[C@@H]6CC(C)(C)CC[C@]6(C(=O)O)CC[C@@]5(C)[C@]4(C)CC[C@H]3C2(C)C)O[C@H](CO)[C@@H](O)[C@@H]1O`, the IC50 turned out to be 21.9 µM in the assay on HT-29, 1.68 µM in the assay on HL-60 and 19.4 µM with PC-3.

Consider `CCCCCCCCOC(=O)N[C@H]1[C@H](O[C@H]2CC[C@]3(C)[C@H]4CC=C5[C@@H]6CC(C)(C)CC[C@]6(C(=O)O)CC[C@@]5(C)[C@]4(C)CC[C@H]3C2(C)C)O[C@H](CO)[C@@H](O)[C@@H]1O`, for which the IC50 with HT-29 came to 20.3 µM; in the assay with HL-60 it was 1.42 µM; with PC-3, 15.4 µM.

As for `CCCCCCCCCCCC(=O)N[C@H]1[C@H](O[C@H]2CC[C@]3(C)[C@H]4CC=C5[C@@H]6CC(C)(C)CC[C@]6(C(=O)O)CC[C@@]5(C)[C@]4(C)CC[C@H]3C2(C)C)O[C@H](CO)[C@@H](O)[C@@H]1O`, the IC50 in the assay with HT-29 is over 30 µM; in the assay on HL-60, 1.57 µM; in the assay with PC-3, 21.4 µM.

Turning to `CCCCCCCCCCCCCC(=O)N[C@H]1[C@H](O[C@H]2CC[C@]3(C)[C@H]4CC=C5[C@@H]6CC(C)(C)CC[C@]6(C(=O)O)CC[C@@]5(C)[C@]4(C)CC[C@H]3C2(C)C)O[C@H](CO)[C@@H](O)[C@@H]1O`, the IC50 in the assay with HT-29 is over 30 µM; in the assay on HL-60 it was 10.7 µM; in the assay with PC-3 it was over 30 µM.

Turning to `CC1(C)CC[C@]2(C(=O)O)CC[C@]3(C)C(=CC[C@@H]4[C@@]5(C)CC[C@H](O)C(C)(C)[C@@H]5CC[C@]43C)[C@@H]2C1` [OLEANOLIC_ACID], the IC50 in the assay on HT-29, in the assay on HL-60 and in the assay with PC-3 was over 30 µM throughout.

Turning to `CC(=O)N[C@H]1[C@H](O[C@H]2CC[C@]3(C)[C@H]4CC=C5[C@@H]6CC(C)(C)CC[C@]6(C(=O)O)CC[C@@]5(C)[C@]4(C)CC[C@H]3C2(C)C)O[C@H](CO)[C@@H](O)[C@@H]1O`, the IC50 was over 30 µM with HT-29, 10.3 µM with HL-60 and over 30 µM in the assay with PC-3.

In the case of `CCCCCC(=O)N[C@H]1[C@H](O[C@H]2CC[C@]3(C)[C@H]4CC=C5[C@@H]6CC(C)(C)CC[C@]6(C(=O)O)CC[C@@]5(C)[C@]4(C)CC[C@H]3C2(C)C)O[C@H](CO)[C@@H](O)[C@@H]1O`, the 50% inhibitory concentration (IC50) in the assay with HT-29 was over 30 µM; with HL-60 it was 5.82 µM; in the assay on PC-3, over 30 µM.

As to `CCCCCCCOC(=O)N[C@H]1[C@H](O[C@H]2CC[C@]3(C)[C@H]4CC=C5[C@@H]6CC(C)(C)CC[C@]6(C(=O)O)CC[C@@]5(C)[C@]4(C)CC[C@H]3C2(C)C)O[C@H](CO)[C@@H](O)[C@@H]1O`, the IC50 was 21.7 µM in the assay with HT-29, 0.76 µM in the assay on HL-60 and 15.4 µM with PC-3.

Regarding `CCCCOC(=O)N[C@H]1[C@H](O[C@H]2CC[C@]3(C)[C@H]4CC=C5[C@@H]6CC(C)(C)CC[C@]6(C(=O)O)CC[C@@]5(C)[C@]4(C)CC[C@H]3C2(C)C)O[C@H](CO)[C@@H](O)[C@@H]1O`, the values for the IC50 in the assay on HT-29, in the assay with HL-60 and in the assay with PC-3 were 18.1 µM, 2.23 µM and 15 µM, respectively.

As to `CCCCCCCCCOC(=O)N[C@H]1[C@H](O[C@H]2CC[C@]3(C)[C@H]4CC=C5[C@@H]6CC(C)(C)CC[C@]6(C(=O)O)CC[C@@]5(C)[C@]4(C)CC[C@H]3C2(C)C)O[C@H](CO)[C@@H](O)[C@@H]1O`, the IC50 amounted to 22 µM with HT-29, 1.23 µM in the assay on HL-60 and 16.1 µM with PC-3.
